Assay results: ChEMBL document CHEMBL1141374 (J Med Chem, 2007)
One block for each molecule: values may come before it.

Key:
[1] = Cytotoxicity against P-glycoprotein-overexpressing KB-V1 cell line; format: cell-based; details: Homo sapiens
Method in brief: (§1)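 Log-phase cells were diluted to 20 000–30 000 cells/mL, seeded, and left to attach overnight. They were then exposed to compounds at 10^–5–10^–12 M for 72 h at 37 °C in 5% CO2. Viable cells were measured by MTT, with absorbance read at 595 nm. Each compound ran in triplicate in at least three independent assays. IC50 came from nonlinear regression, and average values were reported.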

[2] = tested on: CCRF-CEM; experiment: Growth inhibition in CCRF-CEM cells; format: functional; details: Homo sapiens
[3] = tested on: HL-60; experiment: Growth inhibition in HL60 cells; format: functional; details: Homo sapiens
[4] = tested on: K562; experiment: Growth inhibition in K562 cells; format: functional; details: Homo sapiens
[5] = tested on: A549; experiment: Growth inhibition in A549 cells; format: functional; details: Homo sapiens
[6] = tested on: EKVX; experiment: Growth inhibition in EKVX cells; format: functional; details: Homo sapiens
[7] = tested on: HOP-62; experiment: Growth inhibition in HOP62 cells; format: functional; details: Homo sapiens
[8] = tested on: HOP-92; experiment: Growth inhibition in HOP92 cells; format: functional; details: Homo sapiens
[9] = tested on: NCI-H226; experiment: Growth inhibition in NCI-H226 cells; format: functional; details: Homo sapiens
[10] = tested on: NCI-H23; experiment: Growth inhibition in NCI-H23 cells; format: functional; details: Homo sapiens
[11] = tested on: NCI-H322M; experiment: Growth inhibition in NCI-H322M cells; format: functional; details: Homo sapiens
[12] = tested on: NCI-H460; experiment: Growth inhibition in NCI-H460 cells; format: functional; details: Homo sapiens
[13] = tested on: NCI-H522; experiment: Growth inhibition in NCI-H522 cells; format: functional; details: Homo sapiens
[14] = tested on: COLO 205; experiment: Growth inhibition in COLO205 cells; format: functional; details: Homo sapiens
[15] = tested on: HCC 2998; experiment: Growth inhibition in HCC2998 cells; format: functional; details: Homo sapiens
[16] = Growth inhibition in HCC116 cells; format: functional; details: Homo sapiens
[17] = Growth inhibition in HCC15 cells; format: functional; details: Homo sapiens
[18] = tested on: HT-29; experiment: Growth inhibition in HT29 cells; format: functional; details: Homo sapiens
[19] = tested on: KM12; experiment: Growth inhibition in KM12 cells; format: functional; details: Homo sapiens
[20] = tested on: SW-620; experiment: Growth inhibition in SW620 cells; format: functional; details: Homo sapiens
[21] = tested on: SF-268; experiment: Growth inhibition in SF268 cells; format: functional; details: Homo sapiens
[22] = tested on: SF-295; experiment: Growth inhibition in SF295 cells; format: functional; details: Homo sapiens
[23] = tested on: SF-539; experiment: Growth inhibition in SF539 cells; format: functional; details: Homo sapiens
[24] = tested on: SNB-19; experiment: Growth inhibition in SNB19 cells; format: functional; details: Homo sapiens
[25] = tested on: SNB-75; experiment: Growth inhibition in SNB75 cells; format: functional; details: Homo sapiens
[26] = tested on: U-251; experiment: Growth inhibition in U251cells; format: functional; details: Homo sapiens
[27] = tested on: LOX IMVI; experiment: Growth inhibition in LOX IMVI cells; format: functional; details: Homo sapiens
[28] = tested on: M14; experiment: Growth inhibition in M14 cells; format: functional; details: Homo sapiens
[29] = tested on: SK-MEL-28; experiment: Growth inhibition in SK-MEL-28 cells; format: functional; details: Homo sapiens
[30] = tested on: SK-MEL-5; experiment: Growth inhibition in SK-MEL-5 cells; format: functional; details: Homo sapiens
[31] = tested on: UACC-257; experiment: Growth inhibition in UACC257 cells; format: functional; details: Homo sapiens
[32] = tested on: UACC-62; experiment: Growth inhibition in UACC62 cells; format: functional; details: Homo sapiens
[33] = tested on: IGROV-1; experiment: Growth inhibition in IGROV1 cells; format: functional; details: Homo sapiens
[34] = tested on: OVCAR-3; experiment: Growth inhibition in OVCAR-3 cells; format: functional; details: Homo sapiens
[35] = tested on: OVCAR-4; experiment: Growth inhibition in OVCAR4 cells; format: functional; details: Homo sapiens
[36] = tested on: OVCAR-5; experiment: Growth inhibition in OVCAR5 cells; format: functional; details: Homo sapiens
[37] = tested on: OVCAR-8; experiment: Growth inhibition in OVCAR8 cells; format: functional; details: Homo sapiens
[38] = tested on: SK-OV-3; experiment: Growth inhibition in SKOV3 cells; format: functional; details: Homo sapiens
[39] = tested on: RXF 393; experiment: Growth inhibition in RXF393 cells; format: functional; details: Homo sapiens
[40] = tested on: SN12C; experiment: Growth inhibition in SN12C cells; format: functional; details: Homo sapiens
[41] = tested on: 786-0; experiment: Growth inhibition in 786-0 cells; format: functional; details: Homo sapiens
[42] = tested on: A498; experiment: Growth inhibition in A498 cells; format: functional; details: Homo sapiens
[43] = tested on: ACHN; experiment: Growth inhibition in ACHN cells; format: functional; details: Homo sapiens
[44] = tested on: CAKI-1; experiment: Growth inhibition in CAK1-1 cells; format: functional; details: Homo sapiens
[45] = tested on: TK-10; experiment: Growth inhibition in TK10 cells; format: functional; details: Homo sapiens
[46] = tested on: UO-31; experiment: Growth inhibition in UO31 cells; format: functional; details: Homo sapiens
[47] = tested on: PC-3; experiment: Growth inhibition in PC3 cells; format: functional; details: Homo sapiens
[48] = tested on: DU-145; experiment: Growth inhibition in DU145 cells; format: functional; details: Homo sapiens
[49] = tested on: MCF7; experiment: Growth inhibition in MCF7 cells; format: functional; details: Homo sapiens
[50] = tested on: NCI/ADR-RES; experiment: Growth inhibition in NCI/ADR-RES cells; format: functional; details: Homo sapiens
[51] = Growth inhibition in MDA-MB-231/ATCC cells; format: functional; details: Homo sapiens
[52] = Growth inhibition in HS 578T cells; format: functional; details: Homo sapiens
[53] = tested on: MDA-MB-435; experiment: Growth inhibition in MDA-MB-435 cells; format: functional; details: Homo sapiens
[54] = tested on: BT-549; experiment: Growth inhibition in BT549 cells; format: functional; details: Homo sapiens
[55] = tested on: T47D; experiment: Growth inhibition in T47D cells; format: functional; details: Homo sapiens
[56] = tested on: HCT-116; experiment: Cytotoxicity against HCT116 cell line; format: cell-based; details: Homo sapiens; method in brief: as §1
[57] = tested on: ZR-75-1; experiment: Cytotoxicity against ZR-75-1 cell line; format: cell-based; details: Homo sapiens; method in brief: as §1
[58] = tested on: HeLa; experiment: Cytotoxicity against HeLa cell line; format: cell-based; details: Homo sapiens; method in brief: as §1
[59] = Cytotoxicity against KB-3-1 cell line; format: cell-based; details: Homo sapiens; method in brief: as §1
[60] = molecular target: Tubulin; experiment: Inhibition of tubulin polymerization; format: protein-complex assay, Homo sapiens
Method in brief: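 Kit-based assay run per the manufacturer's instructions. Tubulin (>99% pure, 3 mg/mL) in G-PEM buffer, in a prewarmed plate with compound at 0.03–30 μM. OD340 nm read every 60 s at 37 °C for 1 h.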

SMILES: COc1ccc(-n2cnnc2-c2cc(OC)c(OC)c(OC)c2)cc1F
IC50 [1]: 1480 nM | GI50 [2]: 2570 nM | GI50 [3]: 6030 nM | GI50 [4]: 759 nM | GI50 [5]: 12000 nM | GI50 [6]: 89100 nM | GI50 [7]: 2040 nM | GI50 [8]: 5370 nM | GI50 [9]: 7080 nM | GI50 [10]: 2240 nM | GI50 [11]: 8130 nM | GI50 [12]: 3160 nM | GI50 [13]: 4570 nM | GI50 [14]: 3980 nM | GI50 [15]: 631 nM | GI50 [16]: 3020 nM | GI50 [17]: 1660 nM | GI50 [18]: 3160 nM | GI50 [19]: 1450 nM | GI50 [20]: 4070 nM | GI50 [21]: 9330 nM | GI50 [22]: 1860 nM | GI50 [23]: 3890 nM | GI50 [24]: 6310 nM | GI50 [25]: 3020 nM | GI50 [26]: 5130 nM | GI50 [27]: 5130 nM | GI50 [28]: 2240 nM | GI50 [29]: 39800 nM | GI50 [30]: 2570 nM | GI50 [31]: > 100000 nM | GI50 [32]: 3630 nM | GI50 [33]: 4900 nM | GI50 [34]: 2090 nM | GI50 [35]: 5250 nM | GI50 [36]: 5620 nM | GI50 [37]: 6310 nM | GI50 [38]: 8320 nM | GI50 [39]: 1700 nM | GI50 [40]: 4680 nM | GI50 [41]: 3160 nM | GI50 [42]: 8130 nM | GI50 [43]: 5620 nM | GI50 [44]: 2950 nM | GI50 [45]: > 100000 nM | GI50 [46]: 17800 nM | GI50 [47]: 3020 nM | GI50 [48]: 4790 nM | GI50 [49]: 1000 nM | GI50 [50]: 2000 nM | GI50 [51]: 6460 nM | GI50 [52]: 6460 nM | GI50 [53]: 331 nM | GI50 [54]: 9330 nM | GI50 [55]: > 100000 nM | IC50 [56]: 365 nM | IC50 [57]: 367 nM | IC50 [58]: 173 nM | IC50 [59]: 399 nM

IC50 [60]: 4100 nM | GI50 [2]: 61.7 nM | GI50 [3]: 105 nM | GI50 [4]: 12.9 nM | GI50 [5]: 398 nM | GI50 [9]: 100000 nM | GI50 [10]: 6760 nM | GI50 [11]: 2630 nM | GI50 [12]: 178 nM | GI50 [13]: 57.5 nM | GI50 [14]: 87.1 nM | GI50 [15]: 85.1 nM | GI50 [18]: 30.9 nM | GI50 [20]: 75.9 nM | GI50 [26]: 151 nM | GI50 [30]: 69.2 nM | GI50 [34]: 34.7 nM | GI50 [35]: 20900 nM | GI50 [36]: 4270 nM | GI50 [37]: 2570 nM | GI50 [38]: 347 nM | GI50 [41]: 398 nM | GI50 [43]: 204 nM | GI50 [47]: 28.2 nM | GI50 [48]: 1860 nM | GI50 [49]: 275 nM | GI50 [53]: < 10 nM | GI50 [54]: 25100 nM | GI50 [55]: 47.9 nM
SMILES: COc1cc(-c2nncn2-c2ccc(N(C)C)cc2)cc(OC)c1OC
IC50 [1]: 323 nM | GI50 [6]: > 100000 nM | GI50 [7]: 275 nM | GI50 [8]: 389 nM | GI50 [16]: 60.3 nM | GI50 [17]: 60.3 nM | GI50 [19]: 26.3 nM | GI50 [21]: 34.7 nM | GI50 [22]: 37.1 nM | GI50 [23]: 324 nM | GI50 [24]: 204 nM | GI50 [25]: 107 nM | GI50 [27]: 219 nM | GI50 [28]: 50.1 nM | GI50 [31]: 100000 nM | GI50 [32]: 95.5 nM | GI50 [33]: 95.5 nM | GI50 [39]: 1620 nM | GI50 [40]: 724 nM | GI50 [42]: 490 nM | GI50 [44]: 135 nM | GI50 [45]: 1660 nM | GI50 [46]: 955 nM | GI50 [50]: 129 nM | GI50 [51]: 1020 nM | GI50 [52]: 417 nM | IC50 [56]: 91.5 nM | IC50 [57]: 308 nM | IC50 [58]: 29.6 nM | IC50 [59]: 119 nM
